Assay results pooled from the literature.
Target: BMP-2-inducible protein kinase (BMP2K, Homo sapiens, UniProt Q9NSY1)

With `N#CC1(c2ccccn2)CCN(Cc2cc(C(=O)N3CCCC3)c(=O)n3ccccc23)CC1` the remaining binding was 92% (cell-free assay, competition with immobilised ligand; 1 µM).
`Cc1nn(CC(F)(F)F)cc1Nc1ncc(C2CC2)c(NCc2ccc(S(N)(=O)=O)cc2)n1` gave a remaining activity of 94% (enzyme activity, inhibitor, radiometric; 1 µM).
`CN(CCCC(F)(F)F)c1nccc(-c2cnn3ncccc23)n1` has a remaining binding of 100% (binding; 1 µM).
`Cn1c2c(Cl)c(Cl)ccc2c2cc[nH]c(=O)c21` has a ΔTm of over 8 °C (thermal stability, DSF; 10 µM).
`Cn1nc(C(=O)NCc2ccc(C(=O)O)cc2)cc1-c1ccc2[nH]ccc2c1` gave a remaining binding of 82% (cell-free assay, competition with immobilised ligand; 0.1 µM).
`CN1CCc2cc(Nc3ncc(C4CC4)c(NCCCNC(=O)C4CCC4)n3)ccc2C1` has a remaining activity of 3% (enzyme activity, inhibitor, radiometric; 1 µM).
With `Nc1ncnc2occ(-c3ccc(NC(=O)Nc4cc(C(F)(F)F)ccc4F)cc3)c12` the remaining signal was 59% (cell-free assay, inhibitor; 20 µM).
The remaining activity of `Cc1ccc(C(=O)Nc2ccc(CN3CCN(C)CC3)c(C(F)(F)F)c2)cc1C#Cc1cnc2cccnn12` is reported as 95% (enzyme activity, inhibitor; 23.5 nM).
`NS(=O)(=O)c1ccc(CNc2ccnc(Nc3cccc(CN4CCOCC4)c3)n2)cc1` has a remaining activity of 51% (enzyme activity, inhibitor, radiometric; 1 µM).
`Cc1ccc(C(=O)NCc2ccsc2)cc1C#Cc1cn(C(C)C)c2ncnc(N)c12` has an activity vs control of 128% (enzyme activity, inhibitor; 1 µM).
